Laboratory results reported in ChEMBL document CHEMBL1240473, “Synthesis and bioassay of aminosulfonyl-1,3,4-oxadiazoles and their interconversion to 1,3,4-thiadiazoles” (2010).
≈ marks a conversion by molar mass, not a printed value.

Assays:
Type in all cases: functional
[1] = test system: Bacillus subtilis; assay: Antimicrobial activity against Bacillus subtilis NCIM 2063 after 24 hrs by microdilution susceptibility method; details: NCIM 2063, 24 h
Method in brief: (§1)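 Broth microdilution MIC with NCIM strains. Compounds and the references (chloramphenicol, antibacterial; ketoconazole, antifungal) were dissolved in DMSO at 800 and diluted two-fold from 400 down to 6.25. Wells were inoculated with the microbial suspension and incubated at 36 °C, 24 h for bacteria and 48 h for fungi. MIC was the lowest concentration with no visible growth.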

[2] = test system: Klebsiella pneumoniae; assay: Antimicrobial activity against Klebsiella pneumoniae NCIM 2957 after 24 hrs by microdilution susceptibility method; details: NCIM 2957, 24 h; method in brief: as §1
[3] = test system: Proteus vulgaris; assay: Antimicrobial activity against Proteus vulgaris NCIM 2027 after 24 hrs by microdilution susceptibility method; details: NCIM 2027, 24 h
[4] = test system: Fusarium solani; assay: Antimicrobial activity against Fusarium solani NCIM 1330 after 48 hrs by microdilution susceptibility method; details: NCIM 1330, 48 h; method in brief: as §1
[5] = test system: Curvularia lunata; assay: Antimicrobial activity against Curvularia lunata NCIM 716 after 48 hrs by microdilution susceptibility method; details: NCIM 716, 48 h; method in brief: as §1
[6] = test system: Aspergillus niger; assay: Antimicrobial activity against Aspergillus niger NCIM 596 after 48 hrs by microdilution susceptibility method; details: NCIM 596, 48 h; method in brief: as §1
[7] = Antioxidant activity assessed as nitric oxide scavenging activity at 100 uM after 120 min by Griess assay
Method in brief: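 Sodium nitroprusside (5 mM) in phosphate buffer pH 7.4 was incubated with test compound dissolved in dioxane/methanol at 25 °C for 120 min. A solvent-only control was run in parallel. Aliquots were mixed 1:1 with Griess reagent (1% sulfanilamide, 0.1% N-naphthylethylenediamine dihydrochloride, 2% o-phosphoric acid in water).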

[8] = test system: Radical scavenging activity; assay: Antioxidant activity assessed as DPPH free radical scavenging activity at 100 uM after 20 mins
Method in brief: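 Compound solutions were added to DPPH in dioxane/ethanol and kept at ambient temperature for 20 min, then absorbance was read at 517 nm. Percent inhibition = (A_control − A_sample)/A_control × 100, […].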

[9] = test system: Staphylococcus aureus; assay: Antimicrobial activity against Staphylococcus aureus NCIM 5021 at 100 ug/disk after 24 hrs by agar disc-diffusion method; details: NCIM 5021, 24 h, read-out: DIZ
Method in brief: (§2)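 Agar disc diffusion with NCIM strains. Sterile 6 mm filter-paper discs were moistened with compound in DMSO at 100 or 200 per disc and placed on agar plates pre-inoculated with each organism. Plates were incubated at 37 °C. Growth-inhibition zone diameter was read at 24 h for bacteria and 48 h for fungi.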

[10] = test system: Staphylococcus aureus; assay: Antimicrobial activity against Staphylococcus aureus NCIM 5021 at 200 ug/disk after 24 hrs by agar disc-diffusion method; details: NCIM 5021, 24 h, read-out: DIZ; method in brief: as §2
[11] = test system: Bacillus subtilis; assay: Antimicrobial activity against Bacillus subtilis NCIM 2063 at 100 ug/disk after 24 hrs by agar disc-diffusion method; details: NCIM 2063, 24 h, read-out: DIZ; method in brief: as §2
[12] = test system: Bacillus subtilis; assay: Antimicrobial activity against Bacillus subtilis NCIM 2063 at 200 ug/disk after 24 hrs by agar disc-diffusion method; details: NCIM 2063, 24 h, read-out: DIZ; method in brief: as §2
[13] = test system: Klebsiella pneumoniae; assay: Antimicrobial activity against Klebsiella pneumoniae NCIM 2957 at 100 ug/disk after 24 hrs by agar disc-diffusion method; details: NCIM 2957, 24 h, read-out: DIZ; method in brief: as §2
[14] = test system: Klebsiella pneumoniae; assay: Antimicrobial activity against Klebsiella pneumoniae NCIM 2957 at 200 ug/disk after 24 hrs by agar disc-diffusion method; details: NCIM 2957, 24 h, read-out: DIZ; method in brief: as §2
[15] = test system: Proteus vulgaris; assay: Antimicrobial activity against Proteus vulgaris NCIM 2027 at 100 ug/disk after 24 hrs by agar disc-diffusion method; details: NCIM 2027, 24 h, read-out: DIZ
[16] = test system: Proteus vulgaris; assay: Antimicrobial activity against Proteus vulgaris NCIM 2027 at 200 ug/disk after 24 hrs by agar disc-diffusion method; details: NCIM 2027, 24 h, read-out: DIZ
[17] = test system: Fusarium solani; assay: Antimicrobial activity against Fusarium solani NCIM 1330 at 100 ug/disk after 48 hrs by agar disc-diffusion method; details: NCIM 1330, 48 h, read-out: DIZ; method in brief: as §2
[18] = test system: Fusarium solani; assay: Antimicrobial activity against Fusarium solani NCIM 1330 at 200 ug/disk after 48 hrs by agar disc-diffusion method; details: NCIM 1330, 48 h, read-out: DIZ; method in brief: as §2
[19] = test system: Curvularia lunata; assay: Antimicrobial activity against Curvularia lunata NCIM 716 at 100 ug/disk after 48 hrs by agar disc-diffusion method; details: NCIM 716, 48 h, read-out: DIZ; method in brief: as §2
[20] = test system: Curvularia lunata; assay: Antimicrobial activity against Curvularia lunata NCIM 716 at 200 ug/disk after 48 hrs by agar disc-diffusion method; details: NCIM 716, 48 h, read-out: DIZ; method in brief: as §2
[21] = test system: Aspergillus niger; assay: Antimicrobial activity against Aspergillus niger NCIM 596 at 100 ug/disk after 48 hrs by agar disc-diffusion method; details: NCIM 596, 48 h, read-out: DIZ; method in brief: as §2
[22] = test system: Aspergillus niger; assay: Antimicrobial activity against Aspergillus niger NCIM 596 at 200 ug/disk after 48 hrs by agar disc-diffusion method; details: NCIM 596, 48 h, read-out: DIZ; method in brief: as §2
[23] = test system: Staphylococcus aureus; assay: Antimicrobial activity against Staphylococcus aureus NCIM 5021 after 24 hrs by microdilution susceptibility method; details: NCIM 5021, 24 h; method in brief: as §1

SMILES | MIC [1] [µg/mL] | MIC [2] [µg/mL] | MIC [3] [µg/mL] | MIC [4] [µg/mL] | MIC [5] [µg/mL] | MIC [6] [µg/mL] | Activity [7] [%] | Activity [8] [%] | zone of inhibition at 100 µg/disc [9] [mm] | zone of inhibition at 200 µg/disc [10] [mm] | zone of inhibition at 100 µg/disc [11] [mm] | zone of inhibition at 200 µg/disc [12] [mm] | zone of inhibition at 100 µg/disc [13] [mm] | zone of inhibition at 200 µg/disc [14] [mm] | zone of inhibition at 100 µg/disc [15] [mm] | zone of inhibition at 200 µg/disc [16] [mm] | zone of inhibition at 100 µg/disc [17] [mm] | zone of inhibition at 200 µg/disc [18] [mm] | zone of inhibition at 100 µg/disc [19] [mm] | zone of inhibition at 200 µg/disc [20] [mm] | further results
O=S(=O)(Cc1nnc(-c2ccc(Cl)cc2)s1)Nc1ccc(Cl)cc1 | 100 (≈ 250 µM) | 200 (≈ 500 µM) | 200 (≈ 500 µM) | 200 (≈ 500 µM) | 100 (≈ 250 µM) | 200 (≈ 500 µM) | 35.7 | 34.6 | 25 | 27 | 23 | 26 | 19 | 22 | 18 | 20 | 27 | 30 | 25 | 27 | zone of inhibition at 100 µg/disc [21]: 20 mm; zone of inhibition at 200 µg/disc [22]: 23 mm; MIC [23]: 100 µg/mL (≈ 250 µM)
O=S(=O)(Cc1nnc(CS(=O)(=O)c2ccc(Cl)cc2)s1)Nc1ccc(Cl)cc1 | 25 (≈ 52.3 µM) | 50 (≈ 105 µM) | 50 (≈ 105 µM) | 50 (≈ 105 µM) | 50 (≈ 105 µM) | 50 (≈ 105 µM) | 28.2 | 29.9 | 31 | 33 | 28 | 32 | 28 | 30 | 25 | 28 | 33 | 37 | 34 | 36 | zone of inhibition at 100 µg/disc [21]: 32 mm; zone of inhibition at 200 µg/disc [22]: 33 mm; MIC [23]: 25 µg/mL (≈ 52.3 µM)
Cc1ccc(NS(=O)(=O)Cc2nnc(CS(=O)(=O)c3ccc(C)cc3)s2)cc1 | 50 (≈ 114 µM) | 100 (≈ 229 µM) | 100 (≈ 229 µM) | 50 (≈ 114 µM) | 100 (≈ 229 µM) | 100 (≈ 229 µM) | 20.3 | 21.7 | 25 | 28 | 27 | 29 | 25 | 27 | 24 | 26 | 27 | 35 | 25 | 33 | zone of inhibition at 100 µg/disc [21]: 22 mm; zone of inhibition at 200 µg/disc [22]: 26 mm; MIC [23]: 50 µg/mL (≈ 114 µM)
